Bioassay records: PubChem BioAssay, Broad Institute
The entries come from a sample that favours hits as a whole.
T cruzi growth-1 = inhibitors of T. cruzi proliferation; T. cruzi beta-gal in NIH3T3, GalScreen luminescence, 90 h; inhibition, % at 8.34 µM; 77,000 compounds, 5.9% hits;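 active = mean inhibition above about 93%, with at least 55% of replicates each passing it, limit read from the data, passing the limit was not always enough; inconclusive = only one of those two conditions holds; inactive = neither condition holds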
KDM4C inh = blocks human GASC-1 (KDM4C) demethylase activity; GST-KDM4C 2-372, H3K9me3 peptide, LANCE TR-FRET; inhibition, % at 12.5 µM; Q9H3R0; 96,000 compounds, 0.15% hits;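 active = mean replicate inhibition above about 25%, with at least 55% of replicates also reaching it, limit read from the data, passing the limit was not always enough; inconclusive = only one of those two conditions met; inactive = neither condition met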
Target sequence (Q9H3R0 2-372 limits assumed): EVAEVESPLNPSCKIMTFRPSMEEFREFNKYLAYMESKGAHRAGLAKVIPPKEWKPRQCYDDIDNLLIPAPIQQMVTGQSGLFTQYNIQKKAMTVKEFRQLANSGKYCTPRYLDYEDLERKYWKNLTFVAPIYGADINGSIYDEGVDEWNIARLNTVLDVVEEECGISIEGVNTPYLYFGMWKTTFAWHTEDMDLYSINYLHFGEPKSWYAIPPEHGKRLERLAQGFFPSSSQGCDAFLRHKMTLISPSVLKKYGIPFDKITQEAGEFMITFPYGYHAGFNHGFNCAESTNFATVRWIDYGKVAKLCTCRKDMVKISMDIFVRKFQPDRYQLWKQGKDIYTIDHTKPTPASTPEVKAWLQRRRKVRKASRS
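System – N-terminal GST-fused human GASC-1 (KDM4C) fragment, residues 2-372 · Input – enzyme final amount 10 nM · Technique – LANCE TR-FRET, Eu antibody, ULight-streptavidin, EDTA, ex 340 nm, em 618/671 nm · Medium – HEPES buffer, pH 7.5, plus ascorbate · Incubation – enzyme reaction 30 min, then detection 60 min, both room temperature · Reagent – H3K9me3 peptide with Fe(II)/2OG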
IDH1 R132H inh = blocks human IDH1 R132H reductase activity; 70,000 compounds, 0.18% hits; diaphorase/resazurin fluorescence, 60 min; O75874; inhibition, % at 10 µM; in the data active = inhibition above about 34%; inconclusive = no clear call, values can overlap the other calls; inactive = below about 11%;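 also: 0% = DMSO and 100% = no enzyme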
Target sequence (O75874 whole entry R132H): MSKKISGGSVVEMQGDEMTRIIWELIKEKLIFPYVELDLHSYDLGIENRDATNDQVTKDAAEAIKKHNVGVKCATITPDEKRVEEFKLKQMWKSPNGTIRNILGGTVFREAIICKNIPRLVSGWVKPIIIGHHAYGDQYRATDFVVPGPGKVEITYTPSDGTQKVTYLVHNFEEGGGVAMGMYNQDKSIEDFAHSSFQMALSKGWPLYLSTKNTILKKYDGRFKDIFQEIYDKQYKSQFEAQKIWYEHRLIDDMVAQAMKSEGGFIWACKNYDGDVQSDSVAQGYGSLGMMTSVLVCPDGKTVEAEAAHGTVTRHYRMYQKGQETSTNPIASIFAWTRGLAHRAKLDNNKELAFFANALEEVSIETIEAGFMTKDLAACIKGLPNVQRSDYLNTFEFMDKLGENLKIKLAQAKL
T cruzi growth-2 = Trypanosoma cruzi proliferation inhibition; shares compounds with T cruzi growth-1; T. cruzi beta-gal in NIH3T3, GalScreen luminescence, 90 h; inhibition, % at 8.35 µM; 5,600 compounds, 72% hits; AID 651739;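 active = mean replicate inhibition above about 95% and at least 55% of replicates individually reaching it, limit read from the data; inconclusive = only one of the two criteria is met; inactive = neither criterion is met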
T cruzi growth-3 = blocks T. cruzi growth in NIH3T3 host cells; AID 651740; inhibition, % at 2.09 µM; T. cruzi beta-gal in NIH3T3, GalScreen luminescence, 90 h; 5,600 compounds, 21% hits; shares compounds with T cruzi growth-1;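 active = mean inhibition above about 95%, with at least 55% of replicates also reaching it, limit read from the data; inconclusive = meets just one of the two conditions; inactive = meets neither condition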;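 also: plate controls were neutral control median for no effect and positive control median for full effect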
NIH3T3 tox = cytotoxicity in mouse NIH/3T3 fibroblasts. shares compounds with T cruzi growth-1. NIH/3T3 viability, CellTiter-Glo ATP luminescence, 90 h. cytotoxicity (signal decrease), % at 8.35 µM. 5,600 compounds, 14% hits;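 active = mean signal decrease across replicates above about 35% based on untreated-well scatter, with enough replicates individually passing, limit read from the data; inconclusive = no rule stated though some were filed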;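 also: 0% = median of neutral control wells and 100% = median of positive control wells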
NIH3T3 tox 2 = cytotoxicity in mouse NIH/3T3 fibroblasts; shares compounds with T cruzi growth-1; NIH/3T3 viability, CellTiter-Glo ATP luminescence, 90 h; inhibition, % at 24.9 µM; 5,600 compounds, 56% hits; AID 651744;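 active = mean loss of cell viability signal at or above a set limit, and enough replicates individually reaching it; inconclusive = meets only the mean limit or only the replicate share; inactive = meets neither condition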;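 also: 0% = median of neutral control wells and 100% = median of positive control wells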
Starred values were filed as active, the others as inactive; ? = inconclusive; . = no result given.

SMILES | T cruzi growth-1 | KDM4C inh | IDH1 R132H inh | T cruzi growth-2 | T cruzi growth-3 | NIH3T3 tox | NIH3T3 tox 2
C[C@@H]1CN([C@@H](C)CO)S(=O)(=O)c2ccc(C#CCN(C)C)cc2O[C@H]1CN(C)Cc1ccccc1 | 109* | 1 | 0 | 105* | 98* | 32 | 104*
O=S(=O)(c1ccc(F)cc1)N1C[C@@H]2[C@H](c3ccccc31)[C@H](CO)N2Cc1ccc2c(c1)OCO2 | 101* | -4 | . | 107* | 83 | 29 | -3
CS(=O)(=O)N1CCCCN2[C@H](C1)[C@H](c1ccc(C3=CCCC3)cc1)[C@@H]2CO | ? | 1 | . | 60 | 26 | 19 | 9
C[C@H](CO)N1C[C@H](C)[C@@H](CN(C)S(C)(=O)=O)Oc2cc(C3=CCCC3)ccc2S1(=O)=O | 4 | 2 | . | . | . | . | .
CCn1c2ccccc2c2cc(/C=N/NC(=O)c3ccccn3)ccc21 | . | . | 0 | . | . | . | .
CCCC#Cc1ccc2c(c1)O[C@@H](CN(C)Cc1ccncc1)[C@H](C)CN([C@@H](C)CO)S2(=O)=O | 121* | 5 | 6 | 101* | 107* | 63* | 104*
CC(C)(O)C#Cc1ccc([C@H]2[C@@H](CO)N3CCCCN(C(=O)c4ccc(F)cc4)C[C@@H]23)cc1 | 26 | 0 | . | . | . | . | .
C[C@H]1CN([C@@H](C)CO)C(=O)c2cc(NC(=O)Nc3cccc4ccccc34)ccc2O[C@H]1CN(C)Cc1ccc2c(c1)OCO2 | 100* | -4 | -12 | 90 | 93 | 28 | 32*
Cc1ccc(S(=O)(=O)N(C)C[C@H]2OCCCC[C@H](C)Oc3ccc(NC(=O)Nc4ccccc4)cc3C(=O)N([C@H](C)CO)C[C@@H]2C)cc1 | 110* | -1 | . | 103* | 89 | 20 | 11
Cc1ccc(S(=O)(=O)N(C)C[C@@H]2OCCCC[C@H](C)Oc3ccc(NC(=O)C4CCCCC4)cc3C(=O)N([C@H](C)CO)C[C@H]2C)cc1 | 82 | 0 | . | . | . | . | .
O=C(C1CC1)N1CC[C@@H]2[C@H]1c1cc(C#Cc3ccc(F)cc3)ccc1N[C@@H]2CO | 64 | -3 | . | . | . | . | .
C[C@@H]1CN([C@@H](C)CO)S(=O)(=O)c2ccc(C#Cc3ccccc3)cc2O[C@@H]1CN(C)C(=O)Nc1ccc2c(c1)OCO2 | 131* | 9 | -1 | 107* | ? | 20 | 30*
CCCC#Cc1ccc2c(c1)O[C@@H](CN(C)C(=O)Nc1ccc(OC)cc1)[C@H](C)CN([C@@H](C)CO)S2(=O)=O | 92 | 1 | . | . | . | . | .
CC(C)(Oc1ccc(Cl)cc1)C(=O)NCc1ccccn1 | . | . | -1 | . | . | . | .
CCn1ncc(CN(C)C(=O)c2cc(-c3cccnc3)nc3ccc(Cl)cc23)c1C | . | . | 1 | . | . | . | .
COc1ccc(-c2ccc3c(c2)O[C@H](CN(C)C(=O)c2ccccc2F)[C@@H](C)CN([C@H](C)CO)S3(=O)=O)cc1 | 108* | -2 | -2 | 102* | 48 | 6 | 36*
Cc1cc(C(F)(F)F)nc(SCC(=O)Nc2ccc(Cl)cc2)n1 | . | . | -1 | . | . | . | .
COc1ccc(S(=O)(=O)N2CCCCN3[C@H](CO)[C@H](c4ccc(C5=CCCC5)cc4)[C@H]3C2)cc1 | 94 | -1 | . | . | . | . | .
O=C(CSc1nnc(-c2ccc([N+](=O)[O-])cc2)n1-c1ccccc1)Nc1ccc(Cl)cc1 | . | . | 0 | . | . | . | .
CC(=O)c1cccc(NC(=O)CSc2nc(C)cc(=O)[nH]2)c1 | . | . | 0 | . | . | . | .
C[C@@H]1CN([C@H](C)CO)C(=O)c2cc(NC(=O)C3CC3)ccc2O[C@H]1CN(C)Cc1ccc(-c2ccccc2)cc1 | 61 | 1 | -7 | . | . | . | .
CC(C)[C@H](NC(=O)[C@H](C)N(C)C)C(=O)N1CC[C@@H]2Oc3ccc(cc3)/C=C\NC(=O)[C@H](Cc3ccccc3)NC(=O)C21 (some centres undefined) | . | . | 0 | . | . | . | .
C[C@@H]1CN([C@H](C)CO)C(=O)c2cccc(NC(=O)c3nc4ccccc4s3)c2O[C@H]1CN(C)Cc1ccc(C(=O)Nc2ccccc2N)cc1 | 104* | 3 | . | 108* | 77 | -12 | 33*
C[C@@H]1CN([C@H](C)CO)S(=O)(=O)c2ccc(C#Cc3ccccc3)cc2O[C@@H]1CN(C)C(=O)Cc1ccccn1 | ? | 1 | 0 | 109* | 73 | 24 | 58*
COc1cccc(-c2ccc3c(c2)[C@H]2[C@H](CCN2C(=O)c2cnccn2)[C@H](CO)N3)c1 | 74 | 5 | . | . | . | . | .
SMILES | T cruzi growth-1 | KDM4C inh | IDH1 R132H inh | T cruzi growth-2 | T cruzi growth-3 | NIH3T3 tox | NIH3T3 tox 2
CCCNC(=O)[C@H]1[C@H](CO)[C@H]2Cn3c(ccc(-c4ccccc4OC)c3=O)[C@@H]1N2C(=O)NCCC | -4 | -2 | . | . | . | . | .
CCCSc1nc(NCCO)c2c3c(sc2n1)COC(C)(CC)C3 (centres undefined) | . | . | 0 | . | . | . | .
C[C@H]1CN([C@@H](C)CO)S(=O)(=O)c2ccc(-c3ccncc3)cc2O[C@H]1CN(C)Cc1ccncc1 | 84 | -1 | . | . | . | . | .
CO[C@@H]1CN(C)C(=O)c2ccc(NC(=O)C3CC3)cc2OC[C@H](C)N(C(=O)c2cccnc2)C[C@H]1C | 42 | 2 | 0 | . | . | . | .
O=C(CS(=O)(=O)c1ccc2ccccc2c1)c1cc2ccccc2oc1=O | . | . | 0 | . | . | . | .
C[C@H]1CN([C@@H](C)CO)S(=O)(=O)c2ccc(-c3ccccc3F)cc2O[C@@H]1CN(C)Cc1cncnc1 | 35 | 2 | -1 | . | . | . | .
Cc1cccc(NC(=O)CCCC(=O)O)c1C | . | . | 0 | . | . | . | .
CCc1c(C)c(C#N)c2[nH]c3ccccc3n2c1=O | . | . | 0 | . | . | . | .
CCCC(=O)N1CCC2(CC1)CN(S(C)(=O)=O)[C@@H](CO)c1c2c2ccc(OC)cc2n1C | . | 0 | . | . | . | . | .
O=C(C[C@@H]1CC[C@H]2[C@@H](COC[C@H](O)CN2Cc2ccc(Oc3ccccc3)cc2)O1)Nc1nccs1 | 193* | -2 | . | 104* | 36 | -13 | ?
CC(=O)Nc1ccccc1NC(=O)COc1ccc(C(C)(C)C)cc1Br | . | . | -1 | . | . | . | .
COc1ccc(C#Cc2ccc3c(c2)[C@@H]2[C@@H](CCN2C(=O)C2CC2)[C@@H](CO)N3)cc1 | 109* | -2 | . | 110* | 34 | 20 | 46*
